Measurements as given in ChEMBL document CHEMBL1799999, “N-benzoylated phenoxazines and phenothiazines: synthesis, antiproliferative activity, and inhibition of tubulin polymerization” (J Med Chem, 2011).

Experiments:
NCI-H460 = assay: Antiproliferative activity against human NCI-H460 cells after 48 hrs by alamar blue assay; type: functional, cell-based; conditions: NCI-H460, 48 h
Method in brief: (§1)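 Cells seeded in growth medium and grown 24 h at 37 °C/5% CO2. 10 mM DMSO stocks diluted in half-log steps into medium, final DMSO 0.316%. After 45 h of compound exposure, AlamarBlue (resazurin) added for a further 3 h, giving 48 h total. Fluorescence read at 590 nm against untreated and cell-free blanks. At least two replicates; IC50 by nonlinear regression.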

SK-OV-3 = assay: Antiproliferative activity against human SKOV3 cells after 48 hrs by alamar blue assay; type: functional, cell-based; conditions: SK-OV-3, 48 h; method in brief: as §1
BT-549 = assay: Antiproliferative activity against human BT549 cells after 48 hrs by alamar blue assay; type: functional, cell-based; conditions: BT-549, 48 h; method in brief: as §1
SW480 = assay: Antiproliferative activity against human SW480 cells after 48 hrs by alamar blue assay; type: functional, cell-based; conditions: SW480, 48 h; method in brief: as §1
COLO 205 = assay: Antiproliferative activity against human COLO205 cells after 48 hrs by alamar blue assay; type: functional, cell-based; conditions: COLO 205, 48 h; method in brief: as §1
DLD-1 = assay: Antiproliferative activity against human DLD1 cells after 48 hrs by alamar blue assay; type: functional, cell-based; conditions: DLD-1, 48 h; method in brief: as §1
cells = conditions: Homo sapiens, 451Lu, 48 h
K562 = assay: Antiproliferative activity against human K562 cells after 48 hrs by hemocytometric analysis; type: functional, cell-based; conditions: K562, 48 h
Method in brief: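 K562 cells in RPMI 1640 with 10% FBS at 37 °C/5% CO2, plated at 2 × 10^5 cells/mL. Compounds in DMSO/methanol 1:1, final vehicle 0.5%. Cells counted in a Neubauer hemocytometer after 48 h and expressed as % of untreated control. Triplicate wells, three experiments; IC50 by nonlinear regression.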

Tubulin = Tubulin (Sus scrofa, UniProt P02554+P02550); assay: Inhibition of pig tubulin polymerization determined after 45 mins at 37 degC by turbidimetric analysis; type: protein assay
Method in brief: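 Microtubule protein (80–90% tubulin with MAPs) from porcine brain, isolated by two cold/warm cycles. Buffer: 20 mM PIPES pH 6.8, 80 mM NaCl, 0.5 mM MgCl2, 1 mM EGTA, 1 mM DTT. Protein at 1.2 mg/mL (about 10 μM tubulin) with 0.6 mM GTP, 1% DMSO, 37 °C.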

COC(=O)Nc1nc2cc(C(=O)c3cccs3)ccc2[nH]1 [NOCODAZOLE]
IC50 (NCI-H460): 68 nM
IC50 (SK-OV-3): 80 nM
IC50 (BT-549): 69 nM
IC50 (SW480): 120 nM
IC50 (COLO 205): 88 nM
IC50 (DLD-1): 190 nM
IC50 (cells): 72 nM

COc1ccc(C(=O)N2c3ccccc3S(=O)(=O)c3ccccc32)cc1O
IC50 (K562): 180 nM
IC50 (Tubulin): 3000 nM

COc1ccc(C(=O)N2c3ccccc3Sc3ccc(OC)cc32)cc1
IC50 (K562): 970 nM
IC50 (Tubulin): 3230 nM

COc1cc(C(=O)N2c3ccccc3Sc3ccc(Cl)cc32)cc(OC)c1OC
IC50 (K562): 11000 nM
IC50 (Tubulin): > 10000 nM

O=C(c1ccc(Cl)cc1)N1c2ccccc2Oc2ccc(Cl)cc21
IC50 (K562): 20000 nM
IC50 (Tubulin): 2420 nM

N#Cc1ccc2c(c1)Oc1ccccc1N2C(=O)c1ccccc1
IC50 (K562): 230 nM
IC50 (Tubulin): 1200 nM

O=C(c1ccc2c(c1)OCO2)N1c2ccccc2Oc2ccc(Cl)cc21
IC50 (K562): 1120 nM
IC50 (Tubulin): 1130 nM

COc1ccc(C(=O)N2c3ccccc3S(=O)(=O)c3ccc(Cl)cc32)cc1
IC50 (K562): 800 nM
IC50 (Tubulin): 1050 nM

COc1ccc(C(=O)N2c3cc(Cl)ccc3Oc3ccc(Cl)cc32)cc1
IC50 (K562): 490 nM
IC50 (Tubulin): 700 nM

COc1ccc(C(=O)N2c3ccccc3Oc3ccccc32)cc1
IC50 (NCI-H460): 270 nM
IC50 (K562): 33 nM
IC50 (SK-OV-3): 210 nM
IC50 (BT-549): 120 nM
IC50 (SW480): 240 nM
IC50 (COLO 205): 240 nM
IC50 (DLD-1): 250 nM
IC50 (Tubulin): 1100 nM
IC50 (cells): 60 nM

COc1cccc(C(=O)N2c3ccccc3Oc3ccc(Cl)cc32)c1
IC50 (K562): 1380 nM
IC50 (Tubulin): 650 nM
